From ChEMBL document CHEMBL1146182, “Synthesis and cytotoxic evaluation of combretafurans, potential scaffolds for dual-action antitumoral agents” (J Med Chem, 2006) come the findings set out here.

Calls of active or inactive are those of the source. The rule behind the calls is not given here.

The target in experiment [1] is T1, Tubulin (Homo sapiens) (UniProt P68371+Q9H4B7+P0DPH7+P68366+Q13509+Q71U36+P04350+Q3ZCM7+P07437+P68363+Q9BQE3+Q6PEY2+Q13885+Q9BVA1+Q9BUF5). Put plainly: Inhibition of tubulin polymerization. The class given is protein-complex assay. In a few lines: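 Whole-cell (in vivo) tubulin polymerization assay in neuroblastoma cells. Cells are incubated overnight with a high inhibitor concentration. Proteins are then extracted in the presence of paclitaxel so that the tubulin polymerization state is frozen at extraction.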

For experiment [2], the system named is SH-SY5Y. The experiment in a line: Cytotoxicity against SHSY5Y cell line by MTT assay. It counts as functional, cell-based. The settings on record: Homo sapiens.
For experiment [3], the system named is SH-SY5Y. The experiment in a line: Cell cycle arrest in SHSY5Y cells by accumulation at G1 phase after 8 hrs. It counts as functional, Homo sapiens.
In experiment [4] the test system is SH-SY5Y. The experiment in a line: Cell cycle arrest in SHSY5Y cells by accumulation at S phase after 8 hrs. It counts as functional, Homo sapiens.
The subject of experiment [5] is SH-SY5Y. The experiment in a line: Cell cycle arrest in SHSY5Y cells by accumulation at S phase after 4 hrs. The class given is functional, Homo sapiens.
Experiment [6] relates to SH-SY5Y. Put plainly: Cell cycle arrest in SHSY5Y cells by accumulation at G2 phase after 24 hrs. The class given is functional, Homo sapiens.
Experiment [7] has as its system SH-SY5Y. The experiment in a line: Cell cycle arrest in SHSY5Y cells by accumulation at S phase after 24 hrs. The class given is functional, Homo sapiens.
Experiment [8] relates to SH-SY5Y. The experiment in a line: Cell cycle arrest in SHSY5Y cells by accumulation at G1 phase after 4 hrs. It counts as functional, Homo sapiens.
Experiment [9] deals with SH-SY5Y. Put plainly: Cell cycle arrest in SHSY5Y cells by accumulation at G1 phase after 12 hrs. The class given is functional, Homo sapiens.
Experiment [10] has as its system SH-SY5Y. The experiment in a line: Cell cycle arrest in SHSY5Y cells by accumulation at G2 phase after 12 hrs. It counts as functional, Homo sapiens.
For experiment [11], the system named is SH-SY5Y. Put plainly: Cell cycle arrest in SHSY5Y cells by accumulation at G2 phase after 8 hrs. The class given is functional, Homo sapiens.
Experiment [12] has as its system SH-SY5Y. Put plainly: Cell cycle arrest in SHSY5Y cells by accumulation at G2 phase after 4 hrs. The class given is functional, Homo sapiens.
The subject of experiment [13] is SH-SY5Y. The experiment in a line: Cell cycle arrest in SHSY5Y cells by accumulation at G1 phase after 24 hrs. The class given is functional, Homo sapiens.
Experiment [14] relates to SH-SY5Y. Put plainly: Cell cycle arrest in SHSY5Y cells by accumulation at S phase after 12 hrs. The class given is functional, Homo sapiens.
Experiment [15] concerns the target T1, Tubulin (Homo sapiens). Put plainly: Induction of tubulin depolymerization at 231 nM after 24 hrs. It counts as protein-complex assay.
The target of experiment [16] is T1, Tubulin (Homo sapiens). Put plainly: Induction of tubulin depolymerization at 35.8 nM after 24 hrs. It counts as protein-complex assay.
The subject of experiment [17] is SH-SY5Y. The experiment in a line: Cytotoxicity against SHSY5Y cell line upto 1 uM by MTT assay. The settings on record: Homo sapiens. It counts as functional, cell-based. A general note: Tetrazolium assays rely on reduction of a dye to a coloured formazan, in cell work by metabolically active cells.
Experiment [18] concerns the target T1, Tubulin (Homo sapiens). The experiment in a line: Induction of tubulin depolymerization at 2.9 nM after 24 hrs. The class given is protein-complex assay.

Broadly, the IC50 is the concentration at which inhibition is half-maximal. Low readings indicate greater potency, high ones weaker potency. On to `COc1ccc(/C=C\c2cc(OC)c(OC)c(OC)c2)cc1O` [COMBRETASTATIN A4], for which the outcome in [1] was Active. In [2], this molecule returned an IC50 of 1.6 nM. The Activity in [3] is recorded as 66%; in experiment [4], 79%; in experiment [5], 49%; in [6] it was 92%; in experiment [7], 83%; in experiment [8], 69%. Moreover, the Activity in experiment [9] is given as 64%; in experiment [10], 52%; in [11] it was 55%; in [12] it was 82%; in experiment [13], 25%; in experiment [14], 83%.
In the case of `COc1ccc(-c2c(-c3cc(OC)c(OC)c(OC)c3)coc2/C=N/NC(=O)CCCC(=O)O)cc1`, in experiment [1], the result was Active. Further, the midpoint of inhibition in experiment [2], the IC50, lay at 1670 nM.
The like results for `COc1ccc(-c2cocc2-c2cc(OC)c(OC)c(OC)c2)cc1[N+](=O)[O-]` were, in that order, “Active” and 245 nM.
Turning to `COc1ccc(-c2c(-c3cc(OC)c(OC)c(OC)c3)coc2C=O)cc1`, the result in experiment [1] and in [15] was Active. The same molecule came in with an IC50 in [2] of 231 nM. In addition, the Activity in experiment [3] stood at 93%; in experiment [4] it was 84%; in [5], 54%; in [6], 25%; in [7] it was 29%; in experiment [8], 32%. In addition, the Activity in experiment [9] is reported as 42%; in experiment [10] it was 82%; in experiment [11], 23%; in experiment [12], 62%; in experiment [13], 77%; in experiment [14], 79%.
Turning to `COc1ccc(-c2cocc2-c2cc(OC)c(OC)c(OC)c2)cc1`, in experiment [2], the IC50 is 39 nM.
For the molecule `COc1ccc(-c2coc(C=O)c2-c2cc(OC)c(OC)c(OC)c2)cc1`, the outcome in experiment [1] was Active. In addition, it took 35.8 nM to reach half-maximal inhibition in [2] (IC50). Besides, the Activity is on record as 74% in [3]; 46% in experiment [4]; 54% in experiment [5]; 81% in experiment [6]; 78% in [7]; 53% in experiment [8]. Moreover, the Activity is 50% in experiment [9]; 55% in [10]; 25% in [11]; 41% in [12]; 58% in experiment [13]; 39% in experiment [14]. Also, the result in [16] was inactive.
Turning to `COc1cc(-c2cocc2-c2ccc3c(c2)OCO3)cc(OC)c1OC`, in [17], the outcome was inactive. In [1], the result was Active.
As for `COc1ccc(-c2cocc2-c2cc(OC)c(OC)c(OC)c2)cc1O`, the result in experiment [18] and in experiment [1] was Active. This molecule also showed an IC50 in experiment [2] of 2.9 nM. Moreover, the Activity came out at 87% in [3]; 58% in experiment [4]; 53% in experiment [5]; 45% in [6]; 85% in [7]; 33% in experiment [8]. In addition, the Activity in [9] turned out to be 47%; in experiment [10], 38%; in experiment [11], 55%; in experiment [12] it was 33%; in experiment [13] it was 70%; in [14], 43%.
As to `COc1ccc(-c2cocc2-c2cc(OC)c(OC)c(OC)c2)cc1N`, the result in experiment [1] was Active. The molecule further registered an IC50 in experiment [2] of 5.1 nM.
